The values below come from ChEMBL document CHEMBL1136140, “Tripeptide inhibitors of Yersinia protein-tyrosine phosphatase” (Bioorg Med Chem Lett, 2003).

Square brackets hold non-standard residues; d marks the D form. Peptide text beside a SMILES is read from it. * marks the point of attachment. F2Pmp = N[C@@H](Cc1ccc(C(F)(F)P(=O)(O)O)cc1)C(=O)O; Fmoc = O=C(OCC1c2ccccc2-c2ccccc21)*; OBn = c1ccc(CO*)cc1 Where only a bound is given, the exact number is not on record here.

The target in assay [1] is Secreted effector protein (Yersinia pestis, UniProt O68720). As to the kind of experiment: Inhibition of Tyrosine phosphatase from Yersinia pestis expressed in Escherichia coli BL21 (DE3) cells. In a few lines: (§1)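 Recombinant enzymes made in E. coli BL21(DE3) and purified as published previously. Assay run at 30 °C, pH 7.0, in 50 mM 3,3-dimethylglutarate, 1 mM EDTA, ionic strength brought to 150 mM with NaCl. Substrate pNPP fixed at each enzyme's Km. Enzyme added to start, NaOH quench, A405 read. Six to eight inhibitor concentrations used. IC50 obtained by fitting relative activity to a four-parameter slope-factor equation.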

Assay [2] addresses T1, Tyrosine-protein phosphatase non-receptor type 1 (Homo sapiens, UniProt P18031).
T1 sequence (P18031 whole entry): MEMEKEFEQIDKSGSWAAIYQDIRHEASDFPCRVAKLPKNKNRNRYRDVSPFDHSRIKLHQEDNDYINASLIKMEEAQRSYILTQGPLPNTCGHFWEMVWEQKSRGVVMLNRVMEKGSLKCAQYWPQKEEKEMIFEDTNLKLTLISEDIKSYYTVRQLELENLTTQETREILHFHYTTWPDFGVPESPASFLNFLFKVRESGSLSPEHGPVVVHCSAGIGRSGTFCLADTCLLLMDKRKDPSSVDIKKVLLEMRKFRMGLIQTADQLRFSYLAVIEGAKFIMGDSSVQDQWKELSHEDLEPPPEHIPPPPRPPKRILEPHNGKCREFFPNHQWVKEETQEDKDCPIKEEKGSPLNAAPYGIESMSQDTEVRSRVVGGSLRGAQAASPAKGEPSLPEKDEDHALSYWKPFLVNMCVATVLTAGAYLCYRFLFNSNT
Put plainly: Inhibition of human Protein-tyrosine phosphatase 1B expressed in Escherichia coli BL21 (DE3) cells. In a few lines: as §1

Assay [3] addresses T1, Tyrosine-protein phosphatase non-receptor type 1. Put plainly: Inhibitory potency against human Protein-tyrosine phosphatase 1B expressed in Escherichia coli BL21 (DE3) cells. In a few lines: as §1

Secreted effector protein, sequence (O68720 whole entry): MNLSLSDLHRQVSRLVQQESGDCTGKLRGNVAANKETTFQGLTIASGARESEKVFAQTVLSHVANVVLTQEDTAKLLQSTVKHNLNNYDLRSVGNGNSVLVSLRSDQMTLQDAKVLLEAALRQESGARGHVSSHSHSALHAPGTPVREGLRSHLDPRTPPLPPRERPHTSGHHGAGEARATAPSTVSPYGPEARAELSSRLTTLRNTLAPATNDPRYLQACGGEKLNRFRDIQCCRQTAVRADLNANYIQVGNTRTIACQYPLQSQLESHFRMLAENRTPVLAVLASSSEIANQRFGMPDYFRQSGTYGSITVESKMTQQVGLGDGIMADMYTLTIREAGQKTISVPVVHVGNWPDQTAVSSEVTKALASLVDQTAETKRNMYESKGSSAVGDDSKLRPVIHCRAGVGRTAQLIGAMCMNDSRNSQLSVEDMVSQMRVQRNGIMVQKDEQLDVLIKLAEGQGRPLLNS

With `CC(C)C[C@H](NC(=O)[C@H](Cc1ccc(C(F)(C(=O)O)C(=O)O)cc1)NC(=O)[C@H](CCC(=O)OCc1ccccc1)NC(=O)OCC1c2ccccc2-c2ccccc21)C(N)=O`, the IC50 in assay [1] and in assay [2] was 3.1 µM throughout.

In the case of `CC(C)C[C@H](NC(=O)[C@H](Cc1ccc(C(C(=O)O)C(=O)O)cc1)NC(=O)[C@H](CCC(=O)O)NC(=O)OCC1c2ccccc2-c2ccccc21)C(N)=O`, the IC50 (commonly the concentration that gives 50% inhibition) was greater than 800 µM in assay [1] and 0.8 µM in assay [2].

In assay [1], `CC(C)C[C@H](NC(=O)[C@H](Cc1ccc(OC(C(=O)O)C(=O)O)cc1)NC(=O)[C@H](CCC(=O)O)NC(=O)OCC1c2ccccc2-c2ccccc21)C(N)=O` came in with an IC50 greater than 800 µM. Also, the Ki (in general, a dissociation constant, usually derived from enzyme kinetics or from competition with a known ligand) in assay [3] was found to be 29 µM.

As for `CC(C)C[C@H](NC(=O)[C@H](Cc1ccc(OC(C(=O)O)C(=O)O)cc1)NC(=O)[C@H](CCC(=O)OCc1ccccc1)NC(=O)OCC1c2ccccc2-c2ccccc21)C(N)=O`, the IC50 in assay [1] stood at 82 µM; in assay [2], 116 µM.

For `CC(C)C[C@H](NC(=O)[C@H](Cc1ccc(OC(F)(C(=O)O)C(=O)O)cc1)NC(=O)[C@H](CCC(=O)OCc1ccccc1)NC(=O)OCC1c2ccccc2-c2ccccc21)C(N)=O`, the IC50 in assay [1] is 2.9 µM; in assay [2] it was 1.5 µM.

Take `CC(C)C[C@H](NC(=O)[C@H](Cc1ccc(OCC(=O)O)c(C(=O)O)c1)NC(=O)[C@H](CCC(=O)O)NC(=O)OCC1c2ccccc2-c2ccccc21)C(N)=O`: the IC50 in assay [1] was greater than 100 µM; in assay [2] it was 54.7 µM.

For the compound `CC(C)C[C@H](NC(=O)[C@H](Cc1ccc(OCC(=O)O)c(C(=O)O)c1)NC(=O)[C@H](CCC(=O)OCc1ccccc1)NC(=O)OCC1c2ccccc2-c2ccccc21)C(N)=O`, the IC50 in assay [1] amounted to 10.5 µM; in assay [2], 8.3 µM.

Regarding `CC(C)C[C@H](NC(=O)[C@H](Cc1ccc(CC(=O)O)c(O)c1)NC(=O)[C@H](CCC(=O)O)NC(=O)OCC1c2ccccc2-c2ccccc21)C(N)=O`, the IC50 in assay [1] was greater than 800 µM; in assay [2] it was 4 µM.

On to `CC(C)C[C@H](NC(=O)[C@H](Cc1ccc(C(F)(F)P(=O)(O)O)cc1)NC(=O)[C@H](CCC(=O)OCc1ccccc1)NC(=O)OCC1c2ccccc2-c2ccccc21)C(N)=O` (Fmoc-Glu(OBn)-[F2Pmp]-Leu-NH2), for which the IC50 was 5.2 µM in assay [1] and 1.41 µM in assay [2].

In the case of `CC(C)C[C@H](NC(=O)[C@H](Cc1ccc(CC(=O)O)c(C(=O)O)c1)NC(=O)[C@H](CCC(=O)OCc1ccccc1)NC(=O)OCC1c2ccccc2-c2ccccc21)C(N)=O`, the IC50 is 142 µM in assay [1] and 44 µM in assay [2].

Consider `CC(C)C[C@H](NC(=O)[C@H](Cc1ccc(C(F)(C(=O)O)C(=O)O)cc1)NC(=O)[C@H](CCC(=O)O)NC(=O)OCC1c2ccccc2-c2ccccc21)C(N)=O`, for which the IC50 was greater than 800 µM in assay [1] and 0.7 µM in assay [2].

For the compound `CC(C)C[C@H](NC(=O)[C@H](Cc1ccc(C(F)(F)C(=O)O)cc1)NC(=O)[C@H](CCC(=O)O)NC(=O)OCC1c2ccccc2-c2ccccc21)C(N)=O`, the IC50 in assay [1] is greater than 800 µM; in assay [2], 1.4 µM.

Consider `CC(C)C[C@H](NC(=O)[C@H](Cc1ccc(CC(=O)O)c(C(=O)O)c1)NC(=O)[C@H](CCC(=O)O)NC(=O)OCC1c2ccccc2-c2ccccc21)C(N)=O`, for which the IC50 is greater than 800 µM in assay [1] and 0.7 µM in assay [2].

On to `CC(C)C[C@H](NC(=O)[C@H](Cc1ccc(OCC(=O)O)cc1)NC(=O)[C@H](CCC(=O)OCc1ccccc1)NC(=O)OCCc1ccccc1)C(N)=O`, for which the IC50 in assay [1] was found to be 8 µM; in assay [2] it was 58.2 µM.
